# Results of several laboratories.
# Cell line: A549
# Effect on: cell growth or viability
SMILES,assay,setting,IC50
Cc1cccc(NC(=O)NNC(=O)c2ccc(Nc3nccc(-c4ccccn4)n3)cc2)c1,MTT,,> 40 µM
O=C(N/N=C/c1cccn1CCN1CCCCC1)Nc1cc2c(Nc3ccc(F)c(Cl)c3)ncnc2cc1O[C@H]1CCOC1,MTT,72 h,3.58 µM
Oc1ccc(-c2csc(Nc3ccc4c(O)ncnc4c3)n2)cc1,MTT,,31.2 µM
COc1c(C)cnc(COc2ccc(NC(=O)Nc3ccc(Cl)cc3)cc2)c1C,MTT,72 h,13.7 µM
COc1cc([C@@H]2c3cc4c(cc3[C@@H](O[C@@H]3O[C@@H]5CO[C@@H](C)O[C@H]5[C@H](O)[C@H]3O)[C@H]3COC(=O)[C@H]23)OCO4)cc(OC)c1O,MTT,72 h,0.54 µM
CCCCC/C=C/C(=O)CCc1ccc(O)c(OC)c1,SRB,,18.6 µM
C=CC(=O)Nc1cccc(Nc2nc(Nc3ccc(OCCOC)cc3)ncc2F)c1,,,4.96 µM
CCN(CC)C(=S)NC(=O)c1ccc2ccccc2c1,,48 h,4.76 µM
CCn1c(-c2nnc(NC(=O)c3cc4c([nH]c5ccccc54)c(-c4ccc(OC)cc4)n3)s2)cc2ccccc21,MTT,72 h,14.2 µM
COc1ccccc1NCC(O)COc1cccc2[nH]c3ccccc3c12 (stereo not shown),CCK-8,72 h,86.8 µM
COc1c(C)c(OC)c2c(c1C)OC(c1ccccc1)CC2=O (stereo not shown),SRB,72 h,> 50 µM
CC(=O)OCCOC(=O)[C@]1(C)CC[C@]2(C)CC[C@]3(C)C4=CC=C5C(=CC(=O)C(O)=C5C)[C@]4(C)CC[C@@]3(C)[C@@H]2C1,MTT,48 h,3.19 µM
O=C(CN1C(=O)/C(=C/c2cccc(Br)c2)SC1=S)Nc1ccccc1,MTT,,25.5 µM
CCC(=O)Nc1cc(Nc2nc(Nc3cnn(C)c3)c3sccc3n2)c(OC)cc1N(C)CCN(C)C,MTT,,7.06 µM
CC(=O)O[C@H]1C(=O)[C@@]2(C)[C@H]([C@H](OC(=O)c3ccccc3)[C@]3(O)C[C@H](OC(=O)[C@H](O)[C@@H](NC(=O)c4ccccc4)c4ccccc4)C(C)=C1C3(C)C)[C@]1(OC(C)=O)CO[C@@H]1C[C@@H]2O,CCK-8,72 h,0.0206 µM
CS(=O)(=O)c1ccc(-n2cc(/C=N/N=c3\[nH]c(-c4ccc([N+](=O)[O-])cc4)cs3)c(-c3ccc([N+](=O)[O-])cc3)n2)cc1,MTT,48 h,22.2 µM
C=CC(=O)Nc1cc(Nc2nc(N3CCc4sccc4C3)c3cccnc3n2)c(OC)cc1N1CCC(N(C)C)CC1,MTT,,0.393 µM
O=C(N/N=C/CN1CCCC1)Nc1cc2c(Nc3ccc(F)c(Cl)c3)ncnc2cc1O[C@H]1CCOC1,MTT,72 h,6.48 µM
COc1ccnc(COc2ccc(NC(=O)Nc3cccc(C(F)(F)F)c3)cc2)c1OC,MTT,72 h,6.65 µM
O=C1Nc2ccc(F)cc2/C1=N/NC(=O)c1cc2ccccc2[nH]1,,,> 30 µM
COc1cc2ncnc(Nc3ccc(F)c(Cl)c3)c2cc1NC(=O)N/N=C/c1cccn1CCCN1CCN(C)CC1,MTT,72 h,3.23 µM
NS(=O)(=O)OC[C@@H]1C[C@@H](n2ccc3c(N[C@H]4CCc5ccccc54)ncnc32)C[C@@H]1O,CCK-8,72 h,0.8 µM
